Cardio protect = cardioprotection against H2O2-induced cell death, primary screen, uHTS, H9c2 cells, ATPLite luminescence; 360,000 compounds, 0.63% hits; protection from H2O2 cell death, % at 20 µM; H9c2 cardiomyocytes, H2O2 injury protection, 2 h;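 active means compounds giving at least 50% protection of heart cells from peroxide-induced death in the single-dose screen, raw or plate-pattern-corrected value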
ASAP1 GAP inh = inhibitors of human ASAP1 ArfGAP activity, primary screen, biochemical, fluorescence polarization | ASAP1-stimulated ARF1 GTP hydrolysis, GDP FP detection | inhibition, % at 16.5 µM | 360,000 compounds, 0.19% hits | AID 624377, 2012; in the data active means inhibition above about 25%
Target sequence (Q9ULH1 325-724 limits assumed): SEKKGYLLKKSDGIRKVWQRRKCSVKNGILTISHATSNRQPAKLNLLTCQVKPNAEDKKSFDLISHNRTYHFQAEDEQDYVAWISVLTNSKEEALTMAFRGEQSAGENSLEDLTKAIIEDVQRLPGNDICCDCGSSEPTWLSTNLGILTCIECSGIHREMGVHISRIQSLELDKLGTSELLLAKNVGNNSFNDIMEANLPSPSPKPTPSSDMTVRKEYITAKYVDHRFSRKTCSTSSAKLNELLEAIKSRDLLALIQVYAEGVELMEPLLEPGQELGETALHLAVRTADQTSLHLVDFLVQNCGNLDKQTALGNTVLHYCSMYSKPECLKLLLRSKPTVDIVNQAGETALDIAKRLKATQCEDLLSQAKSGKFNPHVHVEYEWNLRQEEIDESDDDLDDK
ARFGAP1 inhibitor = inhibitors of rat ARFGAP1 GAP activity, primary screen, biochemical, fluorescence polarization, GDP tracer | ADP-ribosylation factor GTPase-activating protein 1 (Rattus norvegicus), Q62848 | Arfgap1-stimulated ARF1 GTP hydrolysis, GDP FP detection | inhibition, % at 16.5 µM | 360,000 compounds, 0.26% hits;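 active means inhibition above a per-plate limit, mean inhibition of low control wells plus 3 SD, cut at about 25% in these data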
Target sequence (Q62848 1-136 limits assumed): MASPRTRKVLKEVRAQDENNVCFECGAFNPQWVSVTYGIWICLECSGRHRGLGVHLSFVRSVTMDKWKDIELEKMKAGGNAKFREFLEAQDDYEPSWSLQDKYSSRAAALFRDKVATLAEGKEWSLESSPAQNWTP
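Repeats: one replicate per compound; assay system: rat Arfgap1 catalytic domain, aa 1-136; times: enzyme reaction 120 min at 25 °C after 20 min preincubation; detection: FP of antibody-bound GDP Alexa 633 tracer, ex 620/em 688 nm; benchmarks: high control wells lacking Arfgap1, low control full reaction with DMSO; reagent: human ARF1(Δ1-17)-GTP substrate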
Neddyl block = inhibitors of cullin neddylation, primary screen, biochemical, TR-FRET, uHTS, NAE and Ubc12. 360,000 compounds, 0.58% hits. inhibition, % at 25 µM. NEDD8-conjugating enzyme Ubc12 (Homo sapiens) + NEDD8-activating enzyme E1 regulatory …; in the data active means inhibition above about 36%
ASAP1 GAP conf = ASAP1 GAP activity inhibitors, confirmation, biochemical, fluorescence polarization, human, triplicate; inhibition, % at 16.5 µM; shares compounds with ASAP1 GAP inh; ASAP1-stimulated Arf1 GTPase, GDP fluorescence polarization; 620 compounds, 37% hits;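 active means mean inhibition over triplicates exceeds the hit threshold derived for the earlier primary screening run, cut at about 25% in these data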
ARFGAP1 confirm = ARFGAP1 inhibitor hit confirmation, biochemical, fluorescence polarization, triplicate. AID 651608, 2012. 890 compounds, 30% hits. ARFGAP1-stimulated ARF1 GTP hydrolysis, GDP tracer FP. inhibition, % at 16.5 µM. shares compounds with ARFGAP1 inhibitor;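 active means average inhibition over triplicates above the hit cutoff set in the earlier primary screen, cut at about 25% in these data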
Numbers stand for hits. An excerpt weighted towards active compounds, which were near 1.6% of everything screened.

`COC(=O)C1=C(C)N(Cc2ccccc2C(F)(F)F)C(=NCc2ccc(OC)cc2)NC1c1cccc(Cl)c1` (stereo not drawn) gave ASAP1 GAP inh inactive and ARFGAP1 inhibitor inactive.
For Cc1cc(C(=O)COC(=O)c2n[nH]c3ccccc23)c(C)n1C the results were Cardio protect inactive, ASAP1 GAP inh 34, ARFGAP1 inhibitor 33, Neddyl block inactive, ASAP1 GAP conf 35 and ARFGAP1 confirm 52.
COc1ccc(/C=C2\Oc3cc(OCC(=O)N4CCC(C(=O)O)CC4)ccc3C2=O)c(OC)c1OC was read as Cardio protect inactive, ASAP1 GAP inh 32, ARFGAP1 inhibitor 31, Neddyl block inactive, ASAP1 GAP conf 35 and ARFGAP1 confirm 41.
COC(=O)C1=C(C)N(Cc2ccccc2C(F)(F)F)C(=NCc2ccccc2)NC1CCc1ccccc1 (stereo not drawn) was read as ASAP1 GAP inh inactive and ARFGAP1 inhibitor inactive.
Screening COc1cc(/C=N/NC(=O)/C(=C/c2ccccc2)CCO)ccc1O returned Cardio protect inactive, ASAP1 GAP inh inactive, ARFGAP1 inhibitor inactive and Neddyl block inactive.
For COc1cccc(OC)c1-c1nn2c(-c3cc(-c4ccccc4)n[nH]3)nnc2s1 the results were Cardio protect inactive, ASAP1 GAP inh 129, ARFGAP1 inhibitor 130, Neddyl block inactive, ASAP1 GAP conf 167 and ARFGAP1 confirm 182.
Nc1ncnc2c1ncn2[C@@H]1O[C@H](C(=O)N[C@@H](CCc2ccccc2)C(=O)O)[C@@H](O)[C@H]1O was read as ASAP1 GAP inh inactive and ARFGAP1 inhibitor inactive.
`CCOc1ccc(S(=O)(=O)N(C)C)cc1-c1nc2c(C(C)(C)C)nn(C)c2c(=O)[nH]1` gave Cardio protect inactive, ASAP1 GAP inh inactive, ARFGAP1 inhibitor inactive and Neddyl block inactive.
Screening COC(=O)C1=C(C)N(Cc2ccccc2C(F)(F)F)C(=NCc2cc(OC)c(OC)c(OC)c2)NC1c1cccc(Cl)c1 (stereo not drawn) returned ASAP1 GAP inh inactive and ARFGAP1 inhibitor inactive.
CCOCCCNC(=O)C(NC(=O)CNC(C)=O)c1ccc(Cl)cc1 (stereo not drawn) was read as Cardio protect inactive, ASAP1 GAP inh inactive, ARFGAP1 inhibitor inactive and Neddyl block inactive.
Cc1cccc(C(=O)Oc2c(Br)cc(Br)cc2/C=N/NC(=O)c2ccncc2)c1 was read as Cardio protect inactive, ASAP1 GAP inh inactive, ARFGAP1 inhibitor inactive and Neddyl block inactive.
`O=C(Nc1ccc(N2CCCC2)cc1)c1cc2ccccc2o1` gave Cardio protect inactive, ASAP1 GAP inh 43, ARFGAP1 inhibitor 77, Neddyl block inactive, ASAP1 GAP conf 146 and ARFGAP1 confirm inactive.
Screening C[n+]1c(-c2ccc(C=NNC(=O)c3ccc(C(=O)NN=Cc4ccc(-c5cn6ccccc6[n+]5C)cc4)cc3)cc2)cn2ccccc21 returned ASAP1 GAP inh 42, ARFGAP1 inhibitor 66, ASAP1 GAP conf 50 and ARFGAP1 confirm 90.
`Fc1ccc(Nc2cncc(-c3ccsc3)c2)cc1Cl` gave Cardio protect inactive, ASAP1 GAP inh 39, ARFGAP1 inhibitor 29, Neddyl block inactive, ASAP1 GAP conf inactive and ARFGAP1 confirm inactive.
`O=C(Nc1nnc(-c2ccc3c(c2)OCCO3)o1)c1ccc(Cc2ccccc2)cc1` gave Cardio protect inactive, ASAP1 GAP inh 133, ARFGAP1 inhibitor 92, Neddyl block inactive, ASAP1 GAP conf 139 and ARFGAP1 confirm 155.
CCOc1cc(OCC)cc(C(=O)N2CCC[C@@H]2C(=O)N2CCC[C@H]2C(=O)NCc2ccccc2)c1 was read as ASAP1 GAP inh inactive and ARFGAP1 inhibitor inactive.
`COc1ccc(-c2cc(NC=O)c3ncc(-c4ccc(C(C)=O)cc4)n3c2)cc1OC` gave Cardio protect inactive, ASAP1 GAP inh 45, ARFGAP1 inhibitor 28, Neddyl block inactive, ASAP1 GAP conf 61 and ARFGAP1 confirm 50.
`CCCCn1nnnc1C(c1cc2ccccc2o1)N1CCN(C(=O)OC(C)(C)C)CC1` (stereo not drawn) gave ASAP1 GAP inh inactive, ARFGAP1 inhibitor inactive and Neddyl block inactive.
`O=c1[nH]c(Nc2ccccc2Cl)cc2ccccc12` gave Cardio protect inactive, ASAP1 GAP inh 48, ARFGAP1 inhibitor 29, Neddyl block inactive, ASAP1 GAP conf inactive and ARFGAP1 confirm inactive.
`CC(=O)c1cccc(-c2cnc3c(NC=O)cc(-c4ccccc4)cn23)c1` gave Cardio protect inactive, ASAP1 GAP inh inactive, ARFGAP1 inhibitor inactive and Neddyl block inactive.
Screening CSC1=Nc2ccccc2N=C(N2CCCC2)C1 returned ASAP1 GAP inh inactive and ARFGAP1 inhibitor inactive.
Screening Cc1ccccc1OCCCN1CCC(C(O)(c2ccccc2)c2ccccc2)CC1 returned ASAP1 GAP inh inactive and ARFGAP1 inhibitor inactive.
COc1cc(/C=C/C(=O)Nc2ccc3nc4n(c(=O)c3c2)CCCC4)cc(OC)c1OC was read as Cardio protect 54, ASAP1 GAP inh 27, ARFGAP1 inhibitor 25, Neddyl block inactive, ASAP1 GAP conf 43 and ARFGAP1 confirm 38.
CCN1CCN(Cc2ccc(NC(=O)c3cc(NC(=O)c4cncc(-c5cccs5)c4)cc(OC)c3)cc2C(F)(F)F)CC1 was read as Cardio protect inactive, ASAP1 GAP inh 37, ARFGAP1 inhibitor 52, Neddyl block inactive, ASAP1 GAP conf 82 and ARFGAP1 confirm 92.
`O=c1[nH]c2ccccc2nc1-c1ccc(Cl)cc1` gave Cardio protect inactive, ASAP1 GAP inh inactive, ARFGAP1 inhibitor inactive and Neddyl block inactive.
COc1ccc(/C=N/NC(=O)c2cc3c(ccc4ccccc43)o2)cc1OC was read as Cardio protect inactive, ASAP1 GAP inh 102, ARFGAP1 inhibitor 76, ASAP1 GAP conf 115 and ARFGAP1 confirm 82.
For COC(=O)[C@@]12C[C@@H](CC(=O)N3CCN(C(=O)c4ccco4)CC3)C(=O)N(Cc3ccc4c(c3)OCO4)C1=CCC(C)(C)C2 the results were ASAP1 GAP inh inactive, ARFGAP1 inhibitor inactive and Neddyl block inactive.
For COc1cccc(/C=C2/Sc3ccc(C(=O)NCCN4CCCCCC4)cc3NC2=O)c1 the results were Cardio protect inactive, ASAP1 GAP inh 31, ARFGAP1 inhibitor 29, Neddyl block inactive, ASAP1 GAP conf 36 and ARFGAP1 confirm 37.
Cc1ccsc1C1NC(=O)c2ccccc2N1 (stereo not drawn) was read as Cardio protect inactive, ASAP1 GAP inh inactive and ARFGAP1 inhibitor inactive.
`COC(=O)[C@]12C[C@H](CC(=O)N3CCN(C(=O)C4CC4)CC3)C(=O)N(Cc3ccccc3)C1=C[C@H](C(C)(C)C)O[C@@H]2C` gave ASAP1 GAP inh inactive and ARFGAP1 inhibitor inactive.
